What was measured:
Sus scrofa = species: Sus scrofa; assay: Binding affinity to pig kidney Na+/K+-ATPase assessed as inorganic phosphate release after 2 hrs
Summary of the method: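 Purified pig kidney Na⁺,K⁺-ATPase (specific activity 25–30 U/mg protein) preincubated 2 h with a range of inhibitor concentrations in 130 mM NaCl, 20 mM KCl, 4 mM MgCl₂, 30 mM histidine pH 7.4, 20 °C. 3 mM ATP added, 5 min reaction, released inorganic phosphate measured. Ouabain-insensitive activity (1 mM ouabain) subtracted. K_app from hyperbolic fit.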

MCF7 = assay: Antiproliferative activity against human MCF7 cells assessed as cell viability treated for 48 hrs followed by compound washout measured after 72 hrs by fluorometric CellTiter-Blue reagent assay; assay type: functional, cell-based
Summary of the method: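 MCF-7 cells grown in DMEM Glutamax with 10% fetal calf serum, penicillin and streptomycin, 37 °C, 5% CO₂. Seeded 3000 cells/well in triplicate, cultured overnight, then given a dilution series of compound; equivalent DMSO dilution series used for normalization. 48 h exposure, then 72 h in fresh compound-free medium before viability read-out.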

SMILES | Kapp (Sus scrofa) [µM] | IC50 (MCF7) [µM]
C[C@]12CC[C@H](SCCOCCOCCOCCO)C[C@H]1CC[C@@H]1[C@@H]2CC[C@]2(C)[C@@H](C3=CC(=O)OC3)CC[C@]12O | 2.1 | 1.4
C[C@]12CC[C@H](SCCO)C[C@H]1CC[C@@H]1[C@@H]2CC[C@]2(C)[C@@H](C3=CC(=O)OC3)CC[C@]12O | 0.48 | 0.2
C[C@]12CC[C@H](SCCOCCO)C[C@H]1CC[C@@H]1[C@@H]2CC[C@]2(C)[C@@H](C3=CC(=O)OC3)CC[C@]12O | 0.73 | 0.4
C[C@]12CC[C@H](SCCOCCS[C@H]3CC[C@@]4(C)[C@H](CC[C@@H]5[C@@H]4CC[C@]4(C)[C@@H](C6=CC(=O)OC6)CC[C@]54O)C3)C[C@H]1CC[C@@H]1[C@@H]2CC[C@]2(C)[C@@H](C3=CC(=O)OC3)CC[C@]12O | 17.2 | 8.6
C[C@H]1O[C@@H](O[C@H]2[C@@H](O)C[C@H](O[C@H]3[C@@H](O)C[C@H](O[C@H]4CC[C@@]5(C)[C@H](CC[C@@H]6[C@@H]5CC[C@]5(C)[C@@H](C7=CC(=O)OC7)CC[C@]65O)C4)O[C@@H]3C)O[C@@H]2C)C[C@H](O)[C@@H]1O [DIGITOXIN] | 0.99 | 0.02
C[C@]12CC[C@H](SCCOCCOCCOCCS[C@H]3CC[C@@]4(C)[C@H](CC[C@@H]5[C@@H]4CC[C@]4(C)[C@@H](C6=CC(=O)OC6)CC[C@]54O)C3)C[C@H]1CC[C@@H]1[C@@H]2CC[C@]2(C)[C@@H](C3=CC(=O)OC3)CC[C@]12O | > 53 | 13
C[C@]12CC[C@H](O)C[C@H]1CC[C@@H]1[C@@H]2CC[C@]2(C)[C@@H](C3=CC(=O)OC3)CC[C@]12O [DIGITOXIGENIN] | 0.52 | 0.6
C[C@]12CC[C@H](S)C[C@H]1CC[C@@H]1[C@@H]2CC[C@]2(C)[C@@H](C3=CC(=O)OC3)CC[C@]12O | 0.42 | 0.5
C[C@]12CC[C@H](SCCS[C@H]3CC[C@@]4(C)[C@H](CC[C@@H]5[C@@H]4CC[C@]4(C)[C@@H](C6=CC(=O)OC6)CC[C@]54O)C3)C[C@H]1CC[C@@H]1[C@@H]2CC[C@]2(C)[C@@H](C3=CC(=O)OC3)CC[C@]12O | 9.9 | 7
C[C@]12CC[C@H](SCCOCCOCCS[C@H]3CC[C@@]4(C)[C@H](CC[C@@H]5[C@@H]4CC[C@]4(C)[C@@H](C6=CC(=O)OC6)CC[C@]54O)C3)C[C@H]1CC[C@@H]1[C@@H]2CC[C@]2(C)[C@@H](C3=CC(=O)OC3)CC[C@]12O | 20.5 | 6.6
C[C@]12CC[C@H](SCCOCCOCCO)C[C@H]1CC[C@@H]1[C@@H]2CC[C@]2(C)[C@@H](C3=CC(=O)OC3)CC[C@]12O | 1.27 | 0.8

Source: ChEMBL document CHEMBL1765087, “Synthesis and evaluation of cardiac glycoside mimics as potential anticancer drugs” (Bioorg Med Chem, 2011)
